Data set [1] in a line: Cytotoxicity against human BGC823 cells by MTT assay. It counts as functional, cell-based. The conditions noted are these: BGC-823.
In the next data set the test system is A549. The data set can be described thus: Cytotoxicity against human A549 cells by MTT assay. Type of data set: functional, cell-based.
For a further data set, the system named is HT-29. The data set can be described thus: Cytotoxicity against human HT-29 cells by MTT assay. It counts as functional, cell-based.
Data set [2] is described as follows: Cytotoxicity against human Bel7402 cells by MTT assay. The conditions noted are these: Bel-7402. It counts as functional, cell-based.
In the next data set the test system is A2780. Briefly: Cytotoxicity against human A2780 cells by MTT assay. It counts as functional, cell-based.
In the next data set the test system is HepG2. The data set can be described thus: Hepatoprotective activity against APAP-induced toxicity in human HepG2 cells assessed as cell survival rate at 10 uM incubated for 48 hrs by MTT assay. It counts as functional. The conditions noted are these: HepG2, 48 h, read-out: Survival. The procedure, abridged: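 HepG2 cells grown in DMEM with 10% fetal calf serum and penicillin/streptomycin at 37 °C, 5% CO2, then seeded and incubated overnight. Test sample (10 μM) added together with APAP (final 8 mM) for 48 h. MTT at 0.5 mg/mL for 4 h, formazan dissolved in DMSO, absorbance read at 570 nm. Survival given as % of normal cells; bicyclol (10 μM) positive control; n = 3.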

A short description of data set [3]: Cytotoxicity against mouse BV2 cells assessed as cell viability by MTT assay. It counts as cell-based, BV-2. The following applies: read-out: Activity. The procedure, abridged: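 Murine microglial BV2 cells under the LPS-activation conditions of the NO assay. Viability read by MTT and expressed as a percentage of the LPS-only treatment group. Means ± SD from three independent experiments.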

In a further data set the test system is BV-2. The data set can be described thus: Inhibition of LPS-induced NO production in mouse BV2 cells assessed as reduction in nitrite level pretreated for 24 hrs before LPS treatment for additional 24 hrs by Griess reaction method. It counts as functional, cell-based. The procedure, abridged: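 BV2 microglia plated and preincubated 24 h, then exposed to LPS 0.3 μg/mL for a further 24 h. Nitrite in the culture supernatant measured by Griess reaction at OD 550 nm against a NaNO2 standard. Curcumin served as positive control. IC50 given as mean ± SD of three independent experiments.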

The structures appear in SMILES notation.

Consider `COc1cc(/C=C/C(=O)O[C@H]2[C@@H]3C=CO[C@@H](O[C@@H]4O[C@H](CO)[C@@H](O)[C@H](O)[C@H]4O)[C@@H]3[C@@]3(CO)O[C@@H]23)ccc1O`, for which the IC50 (in data set [1]; in the data set on A549; with HT-29; in data set [2]; in the data set with A2780) was greater than 10 µM in each case.
For `CC(/C=C/[C@@]1(O)C(C)(C)CCC[C@@]1(C)O[C@@H]1O[C@H](C)[C@@H](O)[C@H](O)[C@H]1O)=C\C(=O)O[C@@H]1C[C@](C)(O)[C@H]2[C@H](O[C@@H]3O[C@H](CO)[C@@H](O)[C@H](O)[C@H]3O)OC=C[C@H]21`, the IC50 (in data set [1]; in the data set with A549; in the data set on HT-29; in data set [2]; in the data set on A2780) was greater than 10 µM throughout.
As for `C[C@H]1[C@H]2[C@H](O[C@@H]3O[C@H](COC(=O)/C=C/c4ccccc4)[C@@H](O)[C@H](O)[C@H]3O)OC=C(C(=O)O)[C@H]2C[C@@H]1O`, the IC50 (in data set [1]; with A549; in the data set on HT-29; in data set [2]; in the data set with A2780) was greater than 10 µM throughout. Moreover, in the data set with HepG2, the viability at 10 µM is 65.9%.
Turning to `C[C@@]1(O)[C@@H]2C(=C[C@H]1O[C@@H]1O[C@H](C(=O)O)[C@@H](O)[C@H](O)[C@H]1O)C=CO[C@H]2O[C@@H]1O[C@H](CO)[C@@H](O)[C@H](O)[C@H]1O`, the IC50 (in data set [1]; with A549; with HT-29; in data set [2]; in the data set with A2780) was greater than 10 µM throughout.
On to `OC[C@H]1O[C@@H](O[C@@H]2OC=C[C@H]3[C@H](O[C@@H]4O[C@H](CO)[C@@H](O)[C@H](O)[C@H]4O)[C@@H]4O[C@]4(CO)[C@@H]23)[C@H](O)[C@@H](O)[C@@H]1O`, for which the IC50 (in data set [1]; in the data set on A549; in the data set with HT-29; in data set [2]; in the data set on A2780) was greater than 10 µM in each case.
`C[C@]1(O)C[C@@H](O)[C@@H]2C=CO[C@@H](O[C@@H]3O[C@H](CO)[C@@H](O)[C@H](O[C@@H]4C[C@@H]5[C@H]([C@H](O[C@@H]6O[C@H](CO)[C@@H](O)[C@H](O)[C@H]6O)O4)[C@@](C)(O)C[C@H]5O)[C@H]3O)[C@@H]21`: the IC50 (in data set [1]; in the data set with A549; in the data set with HT-29; in data set [2]; in the data set with A2780) was greater than 10 µM in each case.
As to `C[C@]1(O)CCC2=CCO[C@@H](O[C@@H]3O[C@H](CO)[C@@H](O)[C@H](O)[C@H]3O)[C@@H]21`, the IC50 (in data set [1]; in the data set on A549; in the data set with HT-29; in data set [2]; in the data set on A2780) was greater than 10 µM in each case.
`C[C@]1(O)[C@H](O)C=C2C=CO[C@@H](O[C@@H]3O[C@H](CO)[C@@H](O)[C@H](O)[C@H]3O)[C@@H]21`: the IC50 (in data set [1]; in the data set with A549; in the data set on HT-29; in data set [2]; in the data set with A2780) was greater than 10 µM throughout.
Consider `OC[C@H]1O[C@H](OC[C@H]2O[C@@H](O[C@@H]3OC=C[C@H]4[C@H](O)[C@@H]5O[C@]5(CO)[C@@H]34)[C@H](O)[C@@H](O)[C@@H]2O)[C@H](O)[C@@H](O)[C@H]1O`, for which the IC50 (in data set [1]; in the data set with A549; with HT-29; in data set [2]; with A2780) was greater than 10 µM in each case.
On to `OCC1=C[C@@H](O)[C@]2(O[C@@H]3O[C@H](CO)[C@@H](O)[C@H](O)[C@H]3O)C=CO[C@@H](O[C@@H]3O[C@H](CO)[C@@H](O)[C@H](O)[C@H]3O)[C@H]12`, for which the IC50 (in data set [1]; in the data set with A549; in the data set on HT-29; in data set [2]; in the data set with A2780) was greater than 10 µM in each case.
On to `C[C@]1(O)C=CC2=CCO[C@@H](O[C@@H]3O[C@H](CO)[C@@H](O)[C@H](O)[C@H]3O)[C@@H]21`, for which the IC50 (in data set [1]; in the data set with A549; in the data set on HT-29; in data set [2]; in the data set on A2780) was greater than 10 µM in each case.
`C[C@]1(O)C[C@@H](O)[C@@H]2C=CO[C@@H](O[C@@H]3O[C@H](CO)[C@@H](O)[C@H](O)[C@H]3O)[C@@H]21`: the 50% inhibitory concentration (IC50) (in data set [1]; with A549; with HT-29; in data set [2]; in the data set on A2780) was greater than 10 µM each time. In addition, in the data set on HepG2, the viability at 10 µM was 69.9%.
As for `C[C@]1(O)C[C@@H](O[C@@H]2O[C@H](CO)[C@@H](O)[C@H](O)[C@H]2O)[C@@H]2C=CO[C@@H](O[C@@H]3O[C@H](CO)[C@@H](O)[C@H](O)[C@H]3O)[C@@H]21`, the IC50 (in data set [1]; in the data set on A549; with HT-29; in data set [2]; in the data set with A2780) was greater than 10 µM in each case.
On to `OCC1=C[C@@H](O)[C@]2(O[C@@H]3O[C@H](CO)[C@@H](O)[C@H](O)[C@H]3O[C@H]3O[C@@H](CO)[C@H](O)[C@@H](O)[C@@H]3O)C=CO[C@@H](O[C@@H]3O[C@H](CO)[C@@H](O)[C@H](O)[C@H]3O)[C@H]12`, for which the IC50 (in data set [1]; in the data set on A549; in the data set on HT-29; in data set [2]; in the data set with A2780) was greater than 10 µM in each case.
For `OCC1=C[C@@H](O)[C@]2(O[C@@H]3O[C@H](CO)[C@@H](O)[C@H](O)[C@H]3O[C@H]3O[C@@H](CO)[C@H](O)[C@@H](O)[C@@H]3O[C@@H]3O[C@H](CO)[C@@H](O)[C@H](O)[C@H]3O)C=CO[C@@H](O[C@@H]3O[C@H](CO)[C@@H](O)[C@H](O)[C@H]3O)[C@H]12`, the IC50 (in data set [1]; in the data set with A549; in the data set on HT-29; in data set [2]; in the data set with A2780) was greater than 10 µM throughout. Moreover, the viability at 10 µM in the data set on HepG2 was determined as 64%.
As to `C[C@]1(O)C[C@@H](O)[C@@H]2C[C@H](O[C@H]3C[C@@](C)(O)[C@@H]4[C@@H](O[C@H]5O[C@@H](CO)[C@H](O)[C@@H](O)[C@@H]5O)OC=C[C@@H]43)O[C@@H](O[C@H]3O[C@@H](CO)[C@H](O)[C@@H](O)[C@@H]3O)[C@@H]21`, the IC50 (in data set [1]; with A549; in the data set on HT-29; in data set [2]; with A2780) was greater than 10 µM in each case.
Regarding `C[C@]1(O)C[C@@H](O)[C@@H]2C[C@@H](O[C@H]3C[C@@](C)(O)[C@@H]4[C@@H](O[C@H]5O[C@@H](CO)[C@H](O)[C@@H](O)[C@@H]5O)OC=C[C@@H]43)O[C@@H](O[C@H]3O[C@@H](CO)[C@H](O)[C@@H](O)[C@@H]3O)[C@@H]21`, the IC50 (in data set [1]; in the data set with A549; in the data set on HT-29; in data set [2]; in the data set with A2780) was greater than 10 µM each time.
Consider `C[C@]1(O)C[C@@H](O)[C@]2(O)C=CO[C@@H](O[C@@H]3O[C@H](CO)[C@@H](O)[C@H](O)[C@H]3O)[C@@H]21`, for which the IC50 (in data set [1]; in the data set on A549; with HT-29; in data set [2]; in the data set with A2780) was greater than 10 µM throughout.
Take `OCC1=C[C@@H](O)[C@@H]2C=CO[C@@H](O[C@@H]3O[C@H](CO)[C@@H](O)[C@H](O)[C@H]3O)[C@H]12` [AUCUBIN]: the IC50 (in data set [1]; in the data set with A549; in the data set with HT-29; in data set [2]; with A2780) was greater than 10 µM throughout.
Regarding `COC(=O)c1cc(OC)c2c(c1-c1c(CO)cc(OC)c3c1OCO3)OCO2` [BICYCLOL], the viability at 10 µM in the data set with HepG2 was 66.5%.
For the molecule `O=C(O[C@H]1[C@@H]2C=CO[C@@H](O[C@@H]3O[C@H](CO)[C@@H](O)[C@H](O)[C@H]3O)[C@@H]2[C@@]2(CO)O[C@@H]12)c1ccc(O)cc1` [CATALPOSIDE], the IC50 (in data set [1]; in the data set with A549; with HT-29; in data set [2]; with A2780) was greater than 10 µM in each case.
Take `COc1cc(/C=C/C(=O)CC(=O)/C=C/c2ccc(O)c(OC)c2)ccc1O` [CURCUMIN]: the viability in data set [3] is 93.4%. The IC50 with BV-2 stood at 0.52 µM.
For the molecule `CC(/C=C/[C@@]1(O)C(C)(C)CCC[C@@]1(C)O)=C\C(=O)O[C@@H]1C[C@](C)(O)[C@H]2[C@H](O[C@@H]3O[C@H](CO)[C@@H](O)[C@H](O)[C@H]3O)OC=C[C@H]21` [REHMAGLUTOSIDE F], the concentration for half-maximal inhibition (IC50) (in data set [1]; in the data set with A549; in the data set on HT-29; in data set [2]; in the data set with A2780) was greater than 10 µM in each case. In the data set with HepG2, the viability at 10 µM stood at 63.4%.

The values above are taken from ChEMBL document CHEMBL3808301, “Bioactive Iridoid Glycosides from the Whole Plants of Rehmannia chingii” (J Nat Prod, 2016).
